Most compounds without a hit are left out; they make up all but 2.2% or so of the library.
EBI2 block: antagonists of human EBI2 receptor; P32249; EBI2 beta-arrestin recruitment, luminescence, 7a,25-OHC stimulated; inhibition, % at 5 µM; 360,000 compounds, 0.81% hits; AID 651636; in the data active means inhibition above about 38%;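 further: enzyme fragment complementation signal reports receptor beta-arrestin coupling in cells; 0% = agonist plus DMSO wells and 100% = wells without agonist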
CXCR6 block: blocks human CXCR6 beta-arrestin recruitment; CHO-K1 PathHunter CXCR6 beta-arrestin, luminescence; 360,000 compounds, 0.36% hits; inhibition, % at 20 µM; in the data active means inhibition above about 34%, passing the limit was not always enough;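 further: antagonist mode with CXCL16 agonist at 10 nM final; 0% = 10 nM CXCL16 with DMSO and 100% = unstimulated wells without agonist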
CCR6 antagonist: CCR6 (human) receptor antagonism. CHO-K1 CCR6 PathHunter beta-arrestin, luminescence, CCL20-stimulated. inhibition, % at 20 µM. 340,000 compounds, 0.49% hits. AID 493098;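 active means compounds whose inhibition of the agonist-driven luminescence signal at 20 µM reaches about 50%, limit read from the data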;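 further: cells stimulated with CCL20 at 14 nM final; plate controls were DMSO with CCL20 for no effect and DMSO without agonist for full effect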
APJ ag: activates the human apelin receptor APJ; P35414; CHO-K1 APJ PathHunter beta-arrestin, luminescence; 0% DMSO wells, 100% apelin; activation, % at 20 µM; 330,000 compounds, 0.11% hits; AID 2520;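 active means activation more than six SD over the plate average, tested at 20 µM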;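 further: 0% = DMSO alone and 100% = apelin-13 at 10 nM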
Target sequence (P35414 whole entry, looked up): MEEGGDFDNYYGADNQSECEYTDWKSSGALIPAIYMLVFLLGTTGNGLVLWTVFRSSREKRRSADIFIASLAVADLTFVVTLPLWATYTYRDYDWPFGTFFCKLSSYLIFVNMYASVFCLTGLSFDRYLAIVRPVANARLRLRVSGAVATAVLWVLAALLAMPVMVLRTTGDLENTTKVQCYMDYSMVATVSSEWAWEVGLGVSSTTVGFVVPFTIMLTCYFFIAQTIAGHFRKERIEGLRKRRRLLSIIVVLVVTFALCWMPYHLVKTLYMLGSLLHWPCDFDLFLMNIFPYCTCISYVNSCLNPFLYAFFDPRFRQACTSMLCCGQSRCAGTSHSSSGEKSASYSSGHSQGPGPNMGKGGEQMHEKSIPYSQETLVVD
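system = engineered CHO-K1 APJ arrestin reporter cells | input = 1000 cells per well | timing = overnight seeding, 90 min compound at 25 °C, 1 h detection | measured by = enzyme-fragment complementation luminescence | read-out = beta-arrestin recruitment to APJ as agonist activity, luminescent signal | control set = negative DMSO alone, positive Apelin-13 at 10 nM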
m5-HT2A agonist: mouse HTR2A agonism via beta-arrestin recruitment | 360,000 compounds, 0.66% hits | AID 624169 | P35363 | activation, % at 7.6 µM | CHO-K1 mHTR2A beta-arrestin complementation, luminescence; percent of 30 µM serotonin response;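 active means activation above a run cutoff, the mean activation of all tested compounds plus 3 SD, cut at about 14% in these data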;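 further: 0% = plate median of compound wells and 100% = 30 µM serotonin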
APJ antag: APJ receptor antagonism | P35414 | CHO-K1 APJ beta-arrestin complementation, luminescence | inhibition, % at 20 µM | 330,000 compounds, 0.32% hits;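 active means inhibition above about 40% at 20 µM, limit read from the data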;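 further: cells challenged with 10 nM apelin-13 agonist together with compound; plate controls were apelin-13 plus DMSO wells for no effect and DMSO wells lacking apelin-13 for full effect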
MOR ag counter: activates human mu opioid receptor in HTR2A counterscreen | U2OS OPRM1 beta-arrestin PathHunter, luminescence; DMSO 0%, DAMGO 9.3 µM 100% | activation, % at 9.3 µM | shares compounds with m5-HT2A agonist | 2,300 compounds, 5.3% hits;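 active means mean activation above the mean of DMSO-only wells plus 3 SD, cut at about 0.5% in these data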
Target sequence (P35372 whole entry, looked up): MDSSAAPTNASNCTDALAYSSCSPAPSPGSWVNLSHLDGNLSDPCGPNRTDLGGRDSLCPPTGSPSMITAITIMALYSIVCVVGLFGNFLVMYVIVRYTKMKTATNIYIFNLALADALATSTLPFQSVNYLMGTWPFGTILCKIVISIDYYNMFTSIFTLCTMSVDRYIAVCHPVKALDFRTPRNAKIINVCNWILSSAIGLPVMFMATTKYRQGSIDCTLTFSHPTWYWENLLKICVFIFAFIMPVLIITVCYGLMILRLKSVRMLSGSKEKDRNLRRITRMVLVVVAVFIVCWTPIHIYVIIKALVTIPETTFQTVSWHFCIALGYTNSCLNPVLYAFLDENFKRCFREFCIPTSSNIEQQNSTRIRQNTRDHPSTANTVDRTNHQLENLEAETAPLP
m5-HT2A ag conf: confirmation of mouse HTR2A serotonin receptor agonists | CHO-K1 PathHunter beta-arrestin recruitment, luminescence; DMSO 0%, 30 µM serotonin 100% | shares compounds with m5-HT2A agonist | AID 624381 | activation, % at 7.6 µM | 2,300 compounds, 19% hits;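 active means mean activation across triplicates above the hit threshold derived in the original primary screen, cut at about 15% in these data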
* = called active by the depositor; x = not tested or not shown.

SMILES | EBI2 block | CXCR6 block | CCR6 antagonist | APJ ag | m5-HT2A agonist | APJ antag | MOR ag counter | m5-HT2A ag conf
Nc1[nH]c(C(=O)c2ccccc2)c(-c2cccc3ccccc23)c1C(=O)NCc1ccccc1 | -5.6 | 10.4 | x | x | 2.5 | x | x | x
CN(C)/N=C1\C(=O)N(CN2CCN(c3ccccc3)CC2)c2ccccc21 | 7.4 | 0.3 | 7.5 | -6.0 | 21.8* | 13.8 | -0.6 | 12.1
O=C1C2C(c3cccc(/C=C/c4ccccc4)c3)CC=CC2C(c2ccc(C(F)(F)F)cc2)N1Cc1ccccc1 (centres undefined) | 4.0 | 10.9 | 10.9 | -6.0 | 17.3* | 0.2 | -0.6 | -4.9
COc1ccc(-c2cc(C(=O)N3CCN(C(c4ccccc4)c4ccccc4)CC3)no2)cc1OC | 32.0 | 1.7 | 7.6 | -3.8 | 3.7 | -12.3 | x | x
CN(C)C(=O)c1ccc(NC(=O)c2cccc(S(=O)(=O)N3CCCc4ccccc43)c2)cc1 | -18.1 | 2.2 | 14.3 | 3.2 | -1.5 | -15.4 | x | x
COC(=O)C[C@H]1C[C@H]2c3cc(NC(=O)C4CCC4)ccc3O[C@H]2[C@H](CO)O1 | -0.8 | -0.2 | x | x | 2.3 | x | x | x
COc1cccc(NC(=O)N2CCN(c3cccc(C)c3)C(C)C2)c1 (centres undefined) | 1.1 | 0.1 | 2.5 | -2.6 | 4.2 | -0.4 | x | x
CCCOc1ccc(C2C(=O)N(C3CCCCC3)CC(=O)N2CCCOCC)cc1OC (centres undefined) | -4.9 | -5.9 | -3.8 | -5.8 | -0.9 | -4.0 | x | x
Cn1c(N)c(C(=O)Nc2c(Cl)cccc2Cl)sc1=S | -3.5 | -1.4 | 4.4 | 0.6 | 20.4* | -18.0 | 0.0 | 1.0
NC(N)=NC(=O)Cc1c(Cl)cccc1Cl | 4.5 | 3.3 | 3.4 | 9.9 | 30.0* | 13.0 | -0.7 | 39.8*
CCn1c(=O)c(C(=O)CN2CCN(S(=O)(=O)c3ccc(C)cc3C)CC2)c(N)n(Cc2ccccc2)c1=O | 3.1 | 9.4 | 6.3 | 0.9 | 16.1* | -4.8 | -0.4 | -5.1
CCCN1C(=O)c2ccc(C(=O)Nc3ccccc3C(=O)O)cc2C1=O | 5.7 | -0.5 | 3.4 | -4.9 | 14.0 | 8.1 | x | x
O=C(CSc1nc(-c2cccs2)nc2ccccc12)NC1CCS(=O)(=O)C1 (centres undefined) | -4.4 | -3.7 | 14.7 | -2.3 | 19.1* | -10.1 | 0.5* | -2.3
O=C(CCNc1ccc(F)cc1)c1cc2ccccc2o1 | 1.6 | -1.2 | 5.3 | -1.4 | -1.1 | -17.3 | x | x
CC(C)(CO)C(O)C(=O)NCCCO (centres undefined) | -0.1 | 4.3 | -5.6 | -2.5 | 18.4* | 1.1 | -0.6 | 0.0
Cc1cccc(-c2nsc(SCC(=O)Nc3nccs3)n2)c1 | 4.1 | -5.5 | 1.9 | -10.6 | 18.0* | -22.5 | 0.0 | -1.7
NC(=O)c1nsc(C(=O)N(c2ccccc2F)C(C(=O)NCc2ccc(F)cc2)c2ccc(O)cc2)c1N (centres undefined) | -4.2 | 2.0 | 15.0 | 3.7 | 22.6* | 2.3 | -0.3 | 2.2
COc1ccc(S(=O)(=O)N(C)C[C@@H]2OCCCC[C@@H](C)Oc3ccc(NS(=O)(=O)c4cccs4)cc3C(=O)N([C@H](C)CO)C[C@@H]2C)cc1 | 0.1 | 3.1 | x | x | 4.4 | x | x | x
CN(Cc1ccc2c(c1)CCCN2C)C(=O)[C@H]1O[C@@H](n2cnc3c(N)ncnc32)[C@H](O)[C@@H]1O | -2.2 | -3.6 | x | x | 7.7 | x | x | x
O=C(COc1ccccc1Cl)N(Cc1cccs1)C1CCS(=O)(=O)C1 (centres undefined) | -4.2 | 0.7 | 16.7 | -2.5 | 20.2* | 4.9 | -0.7 | -3.8
CCOC(=O)C1=NNC(C(=O)O)C1c1ccccc1 (centres undefined) | 1.5 | -2.7 | 1.3 | x | 2.8 | x | x | x
CCOc1ccc(NC2c3ccccc3C(=O)N2Cc2ccco2)cc1 (centres undefined) | -1.8 | -6.5 | 8.3 | -7.5 | 38.4* | 4.6 | -0.2 | -4.3
COc1ccc(NC(=O)C2CCCN2S(=O)(=O)c2ccc3c(c2)C(C)(C)C(=O)N3C)cc1 (centres undefined) | -1.1 | -2.6 | x | x | 34.1* | x | -0.2 | -3.1
CSC1=NC=C(C#N)C2=NC(c3ccc(Cl)cc3)NN12 (centres undefined) | 4.0 | -9.7 | x | x | 4.5 | x | x | x
O=c1[nH]c(C2CCN(S(=O)(=O)c3ccc(F)cc3)CC2)nc2c1nnn2Cc1ccc2c(c1)OCCO2 | 19.6 | -13.6 | 3.2 | 0.1 | 15.3* | -2.1 | -0.6 | -3.8
SMILES | EBI2 block | CXCR6 block | CCR6 antagonist | APJ ag | m5-HT2A agonist | APJ antag | MOR ag counter | m5-HT2A ag conf
Cc1ccc2c(c1)[nH]c1c(N3CCN(Cc4ccccc4)CC3)ncnc12 | 4.7 | -6.8 | -14.2 | 12.1 | -0.7 | 2.0 | x | x
CCN(CC(=O)Nc1cc(Cl)ccc1C)CC(=O)NC1CC1 | 2.4 | -4.7 | x | x | 2.2 | x | x | x
Cn1c(=O)n(C)c2cc(/C=C3/SC(=O)N(CC(=O)N4CCOCC4)C3=O)ccc21 | -8.6 | -11.2 | 8.8 | 1.2 | 17.0* | 6.1 | -0.5 | -1.0
Cc1ccc(OCC(=O)N2CCCCCCC2)cc1 | 7.3 | -11.5 | -4.1 | -4.3 | 6.0 | 0.7 | x | x
N#Cc1ccc(C2CC(OCCF)=CC(=O)O2)cc1 (centres undefined) | -0.5 | x | x | x | -1.7 | x | x | x
COc1ccc(CC2(CO)CCN(Cc3cc4ccccc4o3)CC2)cc1 | 5.6 | -2.0 | -2.6 | 0.1 | 39.6* | 1.0 | -0.6 | 65.5*
CC(C)C[C@H]1CNC(=O)C(=O)N1CC1CCN(CC2CCC(C)CC2)CC1 (some centres undefined) | 4.8 | 0.9 | x | x | -0.9 | x | x | x
CC(C)C[C@@H](CN1CCC[C@H]1CN1C(=O)C(=O)NC[C@@H]1Cc1ccccc1)N1C[C@H](Cc2ccc(O)cc2)N(CC2CCCCC2)C(=O)C1=O | -10.8 | -6.4 | x | x | 15.0* | x | -0.5 | -2.7
CN1C(C(=O)NCc2cccc(C(F)(F)F)c2)CC2Cn3c(nc4cc(Cl)c(Cl)cc43)C21 (centres undefined) | 3.2 | -9.9 | 12.3 | -3.5 | 20.4* | 12.6 | -0.5 | -5.1
C[C@@H]1CN([C@@H](C)CO)C(=O)Cc2cc(NS(=O)(=O)c3ccccc3)ccc2O[C@H]1CN(C)Cc1ccncc1 | -6.0 | 7.4 | 0.5 | -2.0 | 0.1 | 6.9 | x | x
COC(=O)c1ccc(C(=O)N2CCCC(C)(C(=O)NS(=O)(=O)C3CC3)C2)cc1 (centres undefined) | 3.7 | 4.6 | x | x | -0.3 | x | x | x
COc1cc2c3nnc(-c4ccc(F)cc4)c-3cn(Cc3ccc(F)cc3)c2cc1OC | 7.3 | 6.4 | 13.3 | 4.0 | 17.7* | 26.7 | -0.4 | 14.6*
COc1ccc(-c2csc(Cc3nnc4n3CCCCC4)n2)cc1OC | 7.8 | -6.9 | -0.4 | -3.6 | 14.8* | 8.2 | -0.6 | -0.4
CC(C)(C)c1ccc(C(=O)Nc2ccc(O)c3c(=O)cc(-c4ccccc4Cl)oc23)cc1 | -12.7 | -4.0 | -1.4 | -0.4 | -1.1 | 3.7 | x | x
CCC(=O)N1c2ccc(S(=O)(=O)N3CCCC3)cc2CC1C (centres undefined) | -3.0 | -1.9 | 5.5 | 4.6 | 15.0* | 22.5 | -0.3 | 0.1
O=C(C1=C(O)C(=O)N(Cc2ccco2)C1c1cccc(O)c1)c1ccco1 (centres undefined) | 7.2 | -1.5 | -1.8 | -0.2 | 16.8* | 3.4 | -0.5 | -4.6
CC1N(O)C(c2ccc(Cl)cc2Cl)N(O)C1(C)C (centres undefined) | -3.2 | 4.0 | 46.5 | -0.7 | 3.9 | -4.5 | x | x
O=c1c2ccccc2nc(/C=C/c2c[nH]c3ccccc23)n1CCO | -4.3 | -1.4 | -21.1 | 2.9 | 14.5* | -9.6 | -0.5 | 2.6

Bioassay records from PubChem BioAssay.
